This passage reports IC50, ED50 and pKa results from ChEMBL document CHEMBL1130412, “Antiulcer agents. 6. Analysis of the in vitro biochemical and in vivo gastric antisecretory activity of substituted imidazo[1,2-a]pyridines and related analogues using comparative molecular field analysis and hypothetical active site lattice methodologies” (J Med Chem, 1997).

Structures are written as SMILES. Active and inactive are the calls of the source. The rule behind the calls is not given here.

The target in series [1] is Potassium-transporting ATPase (Sus scrofa, UniProt P19156). In words: (§1) Inhibition of purified H+/K+ ATPase at pH 7.4 as released inorganic phosphate from ATP using hog stomach gastric membrane vesicles. Type of series: tissue-based. The essentials: (§2)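 Gastric membrane vesicles from hog stomach were prepared by differential and zonal density gradient centrifugation. Activity was read as inorganic phosphate released from ATP at pH 7.4. Protein was measured by the Bradford method against a gammaglobulin standard.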
Sequence of Potassium-transporting ATPase (Sus scrofa, UniProt P19156) (P18434 whole entry): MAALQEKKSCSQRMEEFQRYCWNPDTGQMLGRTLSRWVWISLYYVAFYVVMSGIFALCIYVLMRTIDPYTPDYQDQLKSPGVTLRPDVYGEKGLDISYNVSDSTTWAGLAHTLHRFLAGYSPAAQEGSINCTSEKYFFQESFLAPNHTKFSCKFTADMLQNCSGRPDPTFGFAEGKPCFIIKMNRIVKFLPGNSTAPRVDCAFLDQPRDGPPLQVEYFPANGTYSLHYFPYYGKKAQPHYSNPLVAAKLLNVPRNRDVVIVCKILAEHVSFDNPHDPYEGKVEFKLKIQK
Sequence of Potassium-transporting ATPase (Sus scrofa, UniProt P19156) (P19156 whole entry): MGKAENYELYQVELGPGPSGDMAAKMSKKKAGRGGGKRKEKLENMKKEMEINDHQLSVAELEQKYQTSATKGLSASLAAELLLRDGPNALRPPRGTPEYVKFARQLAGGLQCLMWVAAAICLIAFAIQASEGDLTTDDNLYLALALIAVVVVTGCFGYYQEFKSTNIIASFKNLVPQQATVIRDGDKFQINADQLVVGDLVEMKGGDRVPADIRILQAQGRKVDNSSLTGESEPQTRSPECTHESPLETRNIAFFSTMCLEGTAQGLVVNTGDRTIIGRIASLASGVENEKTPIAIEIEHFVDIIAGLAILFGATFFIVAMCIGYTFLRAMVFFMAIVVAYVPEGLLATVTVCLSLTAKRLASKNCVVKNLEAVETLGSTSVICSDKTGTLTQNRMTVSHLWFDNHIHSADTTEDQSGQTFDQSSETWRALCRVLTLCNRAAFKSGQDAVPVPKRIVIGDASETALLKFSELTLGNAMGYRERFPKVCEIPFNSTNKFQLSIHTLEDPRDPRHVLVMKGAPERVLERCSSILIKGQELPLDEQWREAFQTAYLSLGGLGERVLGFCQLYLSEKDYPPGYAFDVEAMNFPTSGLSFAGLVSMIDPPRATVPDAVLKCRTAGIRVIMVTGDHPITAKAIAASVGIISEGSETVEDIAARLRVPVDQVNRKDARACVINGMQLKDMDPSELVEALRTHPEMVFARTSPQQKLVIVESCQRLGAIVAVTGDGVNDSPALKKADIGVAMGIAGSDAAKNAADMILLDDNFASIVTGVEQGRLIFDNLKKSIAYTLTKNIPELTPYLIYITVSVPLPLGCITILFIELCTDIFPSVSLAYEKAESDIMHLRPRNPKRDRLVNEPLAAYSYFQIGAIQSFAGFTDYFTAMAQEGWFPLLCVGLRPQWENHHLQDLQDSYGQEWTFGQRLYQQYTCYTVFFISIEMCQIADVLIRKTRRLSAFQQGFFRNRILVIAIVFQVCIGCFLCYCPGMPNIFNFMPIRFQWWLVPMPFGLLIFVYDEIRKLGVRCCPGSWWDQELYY

For series [2], the species on record is Canis familiaris. In words: Peroral effective dose for gastric antisecretory activity against histamine-stimulated gastric acid secretion in adult mongrel dogs; Inactive. The settings on record: Canis lupus familiaris; Stomach. The format is functional, organism-based.
Series [3] concerns the target Potassium-transporting ATPase (Oryctolagus cuniculus). In words: Inhibition of H+/K+ ATPase as reduced acid formation in rabbit gastric glands.
Series [4] concerns Canis familiaris. The series can be described thus: Intravenous effective dose for gastric antisecretory activity against histamine-stimulated gastric acid secretion in adult mongrel dogs; Inactive. Type of series: functional, organism-based. Conditions: Canis lupus familiaris; Stomach. In short, it runs like this:
(§3)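 Adult mongrel dogs with surgically prepared Heidenhain pouches received histamine to stimulate acid secretion. Compounds were given intravenously at 0.1-5 mg/kg. Reduction in acid output was measured against the non-drug control value in the same animal. ED50 for 50% inhibition was derived by linear regression, with 95% confidence limits.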

For series [5], the system named is Potassium-transporting ATPase (Oryctolagus cuniculus). In words: Inhibition of H+/K+ ATPase was evaluated by its ability to inhibit acid formation in rabbit gastric glands; Inactive.
The target of series [6] is T1, Potassium-transporting ATPase (Sus scrofa, UniProt P18434+P19156). The series can be described thus: Ability to inhibit purified H+/K+ ATPase at pH 7.4 measured as release of inorganic phosphate from ATP using gastric membrane vesicles prepared from hog stomach; Inactive. The format is tissue-based. In short, it runs like this:
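Gastric membrane vesicles from hog stomach were prepared by differential and zonal density gradient centrifugation. Activity was read as inorganic phosphate released from ATP at pH 7.4. IC50 was taken as the concentration giving 50% inhibition of K+-stimulated activity, calculated by linear regression and reported ± standard error of the mean. Protein was measured by the Bradford method against a gammaglobulin standard.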

Series [7] can be described thus: Dissociation constant (pKa). Type of series: physicochemical.
The subject of series [8] is Canis familiaris. The series can be described thus: Intravenous effective dose for gastric antisecretory activity against histamine-stimulated gastric acid secretion in adult mongrel dogs; Inactive-less than 20% inhibition at 5 mg/Kg (experimental). Type of series: functional, organism-based. Conditions: Canis lupus familiaris; Stomach. The essentials:
as §3

Series [9] deals with T1, Potassium-transporting ATPase. The description is as §1. The format is tissue-based. In short, it runs like this: as §2
Series [10] relates to Canis familiaris. In words: Intravenous effective dose for gastric antisecretory activity against histamine-stimulated gastric acid secretion in adult mongrel dogs. Conditions: Canis lupus familiaris, Stomach. The format is functional. In short, it runs like this:
as §3

T1 sequence (P18434 whole entry): as the sequence (P18434 whole entry) above
T1 sequence (P19156 whole entry): as the sequence (P19156 whole entry) above

In general, ED50 refers to the dose at which the effect has come halfway, by size or by number of responders. On to `Cc1nc2c(/C=C/Cc3ccccc3)cccn2c1N`, for which the figures for the IC50 in series [1] and in series [3] (read-out: IC50) were 8600 nM and 14100 nM, respectively. The ED50 entry in [2] and in series [4] was “inactive” in each case.

On to `Cc1ccn2c(CC#N)c(C)nc2c1OCc1ccccc1`, for which the IC50 in series [1] amounted to 13700 nM; in series [3] (read-out: IC50), 400 nM.

Turning to `Cc1nc2c(CCc3ccccc3)cccn2c1N`, the IC50 in series [1] amounted to 2100 nM; in series [3] (read-out: IC50) it was 1460 nM.

For orientation: pKa means the pH at which an ionisable group is half protonated. The low end stands for a stronger acid or weaker base, the high end for a weaker acid or stronger base. For `N#CCc1c(C(F)(F)F)nc2c(OCc3ccccc3)cccn12`, the ED50 entry in series [2] and in series [4] was “inactive” in each case. For the same molecule, the IC50 result in [5] and in series [6] was “Not Active” throughout. In series [7], the pKa was determined as 2.

Consider `Cc1nc2c(/C=C/Cc3ccccc3)cccn2c1CC#N`, for which the IC50 amounted to 14000 nM in series [1] and 3800 nM in [3] (read-out: IC50).

`Cc1nc2c(/C=C/c3ccccc3)cccn2c1C`: the IC50 in series [1] stood at 1680 nM; in [3] (read-out: IC50), 990 nM.

On to `Cc1c(C(F)(F)F)nc2c(OCc3ccccc3)cccn12`, for which the ED50 entry in series [8] was “inactive”. In series [7], this molecule had a pKa of 2.

On to `Cc1nc2c(C/C=C/c3ccccc3)cccn2c1CC#N`, for which the IC50 in series [9] was found to be 206 uM l-1; in series [3], 442 uM l-1. Besides, the ED50 result in series [2] and in [4] was “inactive” throughout.

In series [10], `Cc1nc2c(OCc3ccccc3)cccn2c1C` showed an ED50 of 0.1 mg/kg. The pKa in [7] came to 7.

With `Cc1nc2c(OCc3ccccc3)nccn2c1C`, in [10], the ED50 came out at 2 mg/kg. In [7], this molecule came in with a pKa of 4.8.

For `Cc1nc2c(OCc3ccccc3)cccn2c1CO`, the IC50 is 2200 nM in series [1] and 530 nM in [3] (read-out: IC50). Also, the ED50 entry in series [2] is “inactive”. For the same molecule, in [10], it took a dose of 0.3 mg/kg to reach the 50% effect level (ED50). This molecule displayed a pKa in [7] of 6.1.

Regarding `Cc1c(CC#N)nc2c(OCc3ccccc3)cccn12`, in series [10], the ED50 was found to be 0.8 mg/kg. The same molecule showed a pKa in series [7] of 5.5.

With `Cc1nc2c(OCc3ccccc3)nccn2c1N`, the IC50 in [9] worked out at 178 uM l-1; in series [3] (read-out: IC50) it was 8080 nM.

Consider `Cc1nc2c(CCc3ccccc3)cccn2c1CC#N`, for which the IC50 in [1] came out at 2000 nM; in [3] (read-out: IC50), 130 nM.

Regarding `Cc1nc2c3c(ccn2c1CC#N)CCC(c1ccccc1)O3` (stereo unspecified), the IC50 in series [1] is 92 nM; in series [3] (read-out: IC50), 64 nM. It took a dose of 0.06 mg/kg to reach the 50% effect level in series [10] (ED50).

`Cc1nc2c(CCc3ccccc3)cccn2c1C`: in series [10], it took a dose of 0.2 mg/kg to reach the 50% effect level (ED50). In series [7], this molecule came in with a pKa of 7.5.

Regarding `Cc1nc2c(CCc3ccccc3)nccn2c1N`, the ED50 entry in series [8] was “inactive”. This molecule returned a pKa in series [7] of 5.1.

On to `OCc1c(C(F)(F)F)nc2c(OCc3ccccc3)cccn12`, for which the ED50 result in series [2] and in series [4] was “inactive” each time. For the same molecule, the IC50 result in [5] and in series [6] was “Not Active” in each case. This molecule also returned a pKa in [7] of 2.

As to `Cc1nc2c(/C=C\c3ccccc3)cccn2c1C`, the values for the IC50 in series [1] and in [3] (read-out: IC50) were 28400 nM and 17500 nM, respectively. For the same molecule, the ED50 entry in series [2] and in series [4] was “inactive” throughout.

In the case of `Cc1nc2c(OCc3ccccc3)cccn2c1N`, the results for the IC50 in series [1] and in series [3] (read-out: IC50) were 890 nM and 310 nM, respectively.
